# Rows were chosen to be rich in hits. Some 1.6% of all compounds tested hit in one or more screens of this group.
# VLA-4 inh = inhibition in a human VLA-4 binding assay. P13612. VLA-4 expressing cells, ligand binding flow cytometry. inhibition, % (about 7 µM as worked out from the volumes in the protocol). 0.2% of 330,000 active. AID 2557; in the data active means inhibition above about 50%
# NR1D1 modulator = modulators of human Rev-erb alpha DNA binding. activity, % at 10 µM. Rev-erbα–FITC-DNA binding, fluorescence polarization, 90 min. P20393. 0.79% of 370,000 active;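 active means activity above about 14%, limit read from the data; passing the limit was not always enough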
# NR2E3 ag-1 = agonists of human nuclear receptor NR2E3 | inhibition of corepressor binding, % at 4.78 µM | 0.12% of 320,000 active | GST-NR2E3/biotin-RetCOR TR-FRET, 1536-well;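 active means percent inhibition above the cutoff of mean plus 3 SD of all tested compounds, set per screening campaign, cut at about 20% in these data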
# Target sequence (Q9Y5X4 whole entry, looked up): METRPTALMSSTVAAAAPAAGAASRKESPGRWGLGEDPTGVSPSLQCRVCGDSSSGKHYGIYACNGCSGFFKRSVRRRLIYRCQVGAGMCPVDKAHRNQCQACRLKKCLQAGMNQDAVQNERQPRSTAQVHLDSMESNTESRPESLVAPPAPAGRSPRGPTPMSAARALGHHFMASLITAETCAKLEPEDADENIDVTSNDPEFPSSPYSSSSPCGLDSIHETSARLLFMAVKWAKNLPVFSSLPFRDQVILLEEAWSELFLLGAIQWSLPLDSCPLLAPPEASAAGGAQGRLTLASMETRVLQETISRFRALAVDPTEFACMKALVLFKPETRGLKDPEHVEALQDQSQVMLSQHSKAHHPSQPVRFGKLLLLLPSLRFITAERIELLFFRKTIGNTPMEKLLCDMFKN
#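 system = GST-tagged NR2E3 plus biotinylated RetCOR corepressor | input = 1.35 nM GST-NR2E3 | also added = 7 nM biotin-RetCOR | schedule = 5 h incubation at 4 °C | measured by = TR-FRET with europium anti-GST and streptavidin-D2, 340 nm excitation | read-out = percent loss of FRET ratio relative to control wells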
# NR2E3 ag-2 = agonists of human NR2E3 nuclear receptor. Q9Y5X4. CHO-S Gal4-NCOR/VP16-NR2E3 two-hybrid, luciferase. inhibition of corepressor binding, % at 3.98 µM. 0.35% of 360,000 active. AID 602229;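 active means inhibition above the mean of all tested compounds plus 3 SD, cut at about 70% in these data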;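 further: higher means lower luciferase signal from less NR2E3 corepressor binding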
# PG9 Ab binder = binds the HIV-1 gp120 antibody PG9. TR-FRET gp120-PG9 antibody binding. inhibition, % at 6.7 µM. 0.43% of 360,000 active; in the data active means inhibition above about 8.5%
# NR2E3 ag confirm = confirmation of human NR2E3 agonists | shares compounds with NR2E3 ag-2 | CHO-S mammalian two-hybrid NR2E3-NCOR, luciferase luminescence | inhibition, % at 3.98 µM | 51% of 2,300 active | AID 624378;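 active means average inhibition above a cutoff equal to the mean inhibition of all tested compounds plus one SD, cut at about 70% in these data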
# GAL4-VP16 luc = GAL4-VP16 reporter inhibition in NR2E3 agonist counterscreen | shares compounds with NR2E3 ag-2 | CHO-S GAL4-VP16 luciferase reporter, luminescence | inhibition, % at 3.98 µM | 29% of 2,300 active | AID 624379;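 active means mean inhibition above a cutoff equal to the average over all tested compounds plus one standard deviation, cut at about 70% in these data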;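 further: luciferase from a UAS reporter driven by GAL4-VP16 transactivation; higher means less reporter light so more repression of VP16 activity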
# A number is an active result; - = inactive; . = no result shown.
SMILES,VLA-4 inh,NR1D1 modulator,NR2E3 ag-1,NR2E3 ag-2,PG9 Ab binder,NR2E3 ag confirm,GAL4-VP16 luc
COc1ccccc1CNC(=O)C[C@@H]1C[C@H]2c3cc(N(C)C)ccc3O[C@H]2[C@H](CO)O1,.,-,.,-,-,.,.
N#Cc1c(N)n(C2OC(CO)C(O)C2O)c2ncnc(N)c12 (centres undefined),.,-,.,88.9,-,96.0,88.7
Cc1c(C(C)C)c(=O)n(-c2ccc(S(=O)(=O)NCc3ccccc3)cc2)n1C,-,-,-,81.4,-,94.2,81.2
Clc1nc(Oc2ccccc2)nc(-c2cn(-c3ccccc3)c3ccccc23)n1,-,-,-,-,-,.,.
O=C(Cc1coc2cc(O)ccc12)N1CCN(S(=O)(=O)c2ccc(Br)cc2)CC1,.,-,.,-,-,.,.
c1ccc(CNc2nc(NCc3ccccc3)c3sccc3n2)cc1,.,-,.,-,-,74,-
COc1ccc(CCNc2ncnc3sccc23)cc1OC,-,-,-,89.9,-,98.3,89.9
CCC(NC(=O)c1ccc2c(c1)c(C)c(C)n2Cc1ccc(-c2ccccc2C#N)cc1)c1ccccc1 (centres undefined),.,-,.,.,.,.,.
O=C(c1ccncc1F)N1CCC(n2nnc3ncccc32)CC1,.,-,.,.,.,.,.
CCOC(=O)CNC(=O)CSc1nc2ccccc2c(=O)n1-c1ccc(Cl)cc1,.,-,.,.,.,.,.
CC(C)n1c(=S)[nH]c2scc(-c3cccs3)c2c1=O,-,-,-,-,-,.,.
O=C(N[C@@H](Cc1ccccc1)C(=O)N1CCC2CCN(S(=O)(=O)c3ccccc3)CC21)[C@@H]1CCCN1 (some centres undefined),.,-,.,.,.,.,.
C[C@H](CO)N1C[C@H](C)[C@H](CN(C)Cc2ccc(F)cc2)Oc2ncc(Br)cc2C1=O,.,-,.,.,-,.,.
COc1ccc(Cn2cc(CN3[C@H](CC(C)C)COc4cc(Br)ccc4S3(=O)=O)nn2)cc1,.,-,.,.,.,.,.
CN1CCN(Cc2c(O)ccc3occ(C(=O)c4ccccc4)c23)CC1,-,-,-,-,-,.,.
CCc1cc2c3c(c(=O)oc2cc1OC)CCCC3,-,-,-,-,-,.,.
CC(C)OCCCNc1ncnc2c1[nH]c1ccccc12,-,-,-,-,-,.,.
COC(=O)[C@H]1C[C@@]2(C)c3ccccc3N(S(=O)(=O)c3ccccc3)[C@H]2N1,.,-,.,.,.,.,.
CC(C)(C)OC(=O)CC[C@@H](C(=O)NCCCCCCCCCCC(=O)N1CCN(C(=O)OC(C)(C)C)CC1)n1cc(CCCCCNC(=O)OC(C)(C)C)nn1,-,-,-,-,-,.,.
COCCN(C(=O)COC(=O)Cc1cccc(OC)c1)c1c(N)n(CC(C)C)c(=O)[nH]c1=O,-,-,-,-,-,.,.
CCC1CCCCN1C(=O)c1cc(COc2ccc3ncccc3c2)on1 (centres undefined),-,-,-,82.8,-,96.4,87.2
Cc1nc(Nc2ccc(O)cc2)c2c3c(sc2n1)CCCC3,-,-,-,-,.,.,.
COc1cc2c(cc1NC(=O)CSc1nnc(COc3ccccc3)n1Cc1ccco1)oc1ccccc12,.,-,.,.,.,.,.
COc1ccccc1CNc1nc(NCc2ccccc2)nc2ccsc12,.,-,.,-,-,-,-
CC(=O)c1c(C)oc2ccc(N(C(C)=O)S(=O)(=O)c3cccc4cccnc34)cc12,-,-,-,86.2,-,94.5,74.1
SMILES,VLA-4 inh,NR1D1 modulator,NR2E3 ag-1,NR2E3 ag-2,PG9 Ab binder,NR2E3 ag confirm,GAL4-VP16 luc
Cc1ccc(CNC(=O)c2cc3c(C)nc4ccccc4c3o2)cc1,-,-,-,86.1,-,92.7,78.3
Cc1ccc(-n2nc3ccc(NC(=O)c4ccco4)cc3n2)cc1,-,-,-,-,-,.,.
O=S1(=O)CC(N2CCCC2)CN1Cc1cn(Cc2ccccc2)nn1 (centres undefined),.,-,.,-,-,.,.
Cc1ccc(CNc2nc(C)nc3sc4c(c23)CCC4)cc1,-,-,-,-,-,-,-
Cc1onc(-c2c(F)cccc2Cl)c1-c1ncc(-c2ccc(Cl)cc2)o1,.,-,.,.,-,.,.
CN(C)c1nc(N(C)C)nc(N(C)C)n1,-,-,-,-,-,.,.
O=C1CCC[C@H]2C[C@H](NCc3ccc(Cl)c(C(F)(F)F)c3)CC[C@]23CCCN13,.,-,.,.,.,.,.
O=C(CS(=O)Cc1ccco1)NC/C=C\COc1cc(CN2CCCCC2)ccn1 (centres undefined),.,-,.,.,.,.,.
CCOc1ccc(CCNC(=O)COC(=O)Cc2ccc(F)cc2)cc1OCC,-,-,-,-,-,-,-
CC1(C)CC2(CC(c3ccccc3F)c3ccc(O)c(O)c3O2)NC(=S)N1 (centres undefined),-,-,-,-,-,.,.
COc1ccccc1CNc1ncnc2sccc12,-,-,-,100.2,-,92.2,76.2
O=C(NCc1cccc(C(F)(F)F)c1)c1[nH]c(C(F)(F)F)nc1-c1ccccc1,.,.,.,91.0,.,-,-
Cc1ccc(F)cc1CNC(=O)c1cc(COc2ccc3ncccc3c2)on1,-,-,-,79.2,-,96.0,85.7
CCOC(=O)C1CCCN(S(=O)(=O)c2ccc(C)cc2)C1 (centres undefined),-,-,-,-,-,.,.
O=C(NCc1cccc(Cl)c1)c1cc(COc2ccc3ncccc3c2)on1,-,-,-,75.7,-,95.5,79.0
N#Cc1c(-c2ccccc2)nc(SCC(=O)NC2CCCCC2)[nH]c1=O,-,-,-,-,-,.,.
O=c1c(/C=N/OCc2ccc(Cl)cc2Cl)c[nH]n1-c1cccc(Cl)n1,-,-,-,-,-,98.4,-
O=C(CCCc1nc(-c2ccccc2Cl)no1)NC1CCCC1,-,-,-,-,-,-,-
CC(=O)Nc1ccc(SCC(=O)c2cc(C)n(-c3ccccc3F)c2C)cc1,-,-,-,-,-,-,-
CC1(C)NC(=O)N(CC(O)CN(c2ccccc2)S(=O)(=O)c2ccc([N+](=O)[O-])cc2)C1=O (centres undefined),-,-,-,-,-,.,.
O=c1c2ccccc2oc2cc(C#CC3(O)CCCCC3)ccc12,-,-,-,-,-,-,-
COC(=O)CSc1nc2cc(OC)ccc2cc1C#N,-,-,-,-,-,.,.
CCOC(=O)c1cnc(-n2nc(C)cc2C)nc1NC,-,-,-,-,-,.,.
Cc1ccc(Cc2cnc(N3C(=N)SC(C)C3=O)s2)cc1 (centres undefined),-,-,-,101.5,-,100.6,-
COc1ccc(CNC(=O)c2cccc3c(-c4cccnc4)coc23)cc1OC,.,-,.,97.0,-,96.3,89.0
Cc1ccc(S(=O)(=O)NCc2ccccc2)cc1C(=O)NCCc1ccc(S(N)(=O)=O)cc1,-,-,-,-,-,-,-
COc1ccc(CN2CCN(CCCc3ccccc3)C(CCO)C2)c(O)c1 (centres undefined),-,-,-,-,-,.,.
CC(CCCC(C)(C)O)NC(=O)c1cc(COc2ccc3ncccc3c2)on1 (centres undefined),-,-,-,-,-,88.3,75.2
